Assay results taken from ChEMBL document CHEMBL1148421, “Novel 3,5-diaryl pyrazolines and pyrazole as low-density lipoprotein (LDL) oxidation inhibitor” (Bioorg Med Chem Lett, 2004).

Key:
Format in all cases: functional
[1] = In vitro ability to protect human LDL against Cu2+-induced peroxidation. (concentration inhibiting 50% of the Cu2+ induced lipid peroxidation)
Procedure, shortened: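 Human LDL (120 µg/mL) oxidized with 10 µM CuSO4 as initiator for 4 h in the presence of compound. Lipid peroxidation read out as TBARS. IC50 is the concentration inhibiting TBARS formation by 50%.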

Homo sapiens [2] = species on record: Homo sapiens; assay: Antioxidant effect on the Cu2+-mediated oxidation andapoB-100 fragmentation in LDL after incubation with 5 uM of compound
Procedure, shortened: (§1)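 LDL (240 µg/mL in PBS) incubated 12 h at 37 °C with 5 µM CuSO4, with or without compound. About 2.0 µg LDL protein run on 4% SDS-PAGE and stained with Coomassie Brilliant Blue R250. ApoB-100 band quantified by densitometry as peak area (absorbance units per mm). Also reported as percent remaining apoB-100 relative to intact apoB-100 of native LDL incubated without CuSO4.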

Homo sapiens [3] = species on record: Homo sapiens; assay: Antioxidant effect on the Cu2+-mediated oxidation andapoB-100 fragmentation in LDL after incubation with 20 uM of compound; procedure, shortened: as §1
Homo sapiens [4] = species on record: Homo sapiens; assay: Antioxidant effect on the Cu2+-mediated oxidation andapoB-100 fragmentation in LDL after incubation with 10 uM of compound; procedure, shortened: as §1
Homo sapiens [5] = species on record: Homo sapiens; assay: Antioxidant effect on the Cu2+-mediated oxidation and apoB-100 fragmentation in LDL after incubation with 5 uM of compound; procedure, shortened: as §1
Homo sapiens [6] = species on record: Homo sapiens; assay: Antioxidant effect on the Cu2+-mediated oxidation and apoB-100 fragmentation in LDL after incubation with 20 uM of compound; procedure, shortened: as §1
Homo sapiens [7] = species on record: Homo sapiens; assay: Antioxidant effect on the Cu2+-mediated oxidation and apoB-100 fragmentation in LDL after incubation with 10 uM of compound; procedure, shortened: as §1

| IC50 [1] [nM] | Compound | other results |
| --- | --- | --- |
| 300 | CC(C)(C)c1cc(C2=NNC(c3ccc(O)c(O)c3)C2)cc(C(C)(C)C)c1O (stereo not drawn) | – |
| 200 | COc1cc(C2CC(c3cc(C(C)(C)C)c(O)c(C(C)(C)C)c3)=NN2)ccc1O (stereo not drawn) | – |
| 600 | CC(C)(C)c1cc(C2=NNC(c3cc(-c4ccccc4)c(O)c(-c4ccccc4)c3)C2)cc(C(C)(C)C)c1O (stereo not drawn) | – |
| 200 | Cc1cc(C2CC(c3cc(C(C)(C)C)c(O)c(C(C)(C)C)c3)=NN2)cc(C)c1O (stereo not drawn) | – |
| 100 | CC(C)(C)c1cc(C2=NNC(c3cc(C(C)(C)C)c(O)c(C(C)(C)C)c3)C2)cc(C(C)(C)C)c1O (stereo not drawn) | Area (Homo sapiens [2]): 5.63 AU mm-1; Area (Homo sapiens [3]): 9.97 AU mm-1; Area (Homo sapiens [4]): 9.26 AU mm-1 |
| 700 | CC(C)c1cc(C2CC(c3cc(C(C)(C)C)c(O)c(C(C)(C)C)c3)=NN2)cc(C(C)C)c1O (stereo not drawn) | – |
| 700 | CC(C)(C)c1cc(-c2cc(-c3cc(C(C)(C)C)c(O)c(C(C)(C)C)c3)[nH]n2)cc(C(C)(C)C)c1O | – |
| 200 | CC(C)(C)c1cc(C2=NNC(c3ccc(O)cc3)C2)cc(C(C)(C)C)c1O (stereo not drawn) | – |
| 200 | CC(C)(C)c1cc(C2=NNC(c3cc(F)c(O)c(F)c3)C2)cc(C(C)(C)C)c1O (stereo not drawn) | – |
| 300 | CC(C)(C)c1cc(C2=NNC(c3ccc(O)c([N+](=O)[O-])c3)C2)cc(C(C)(C)C)c1O (stereo not drawn) | – |
| 600 | Cc1cc(C2CC(c3cc(C(C)(C)C)c(O)c(C(C)(C)C)c3)=NN2)c(C)c(C)c1O (stereo not drawn) | – |
| 600 | CC(C)(Sc1cc(C(C)(C)C)c(O)c(C(C)(C)C)c1)Sc1cc(C(C)(C)C)c(O)c(C(C)(C)C)c1 [PROBUCOL] | Area (Homo sapiens [5]): 0 AU mm-1; Area (Homo sapiens [6]): 9.22 AU mm-1; Area (Homo sapiens [7]): 4.73 AU mm-1 |
